Measurements from ChEMBL document CHEMBL3758101, “Synthesis and biological evaluation of fluorinated 1,5-diarylpyrrole-3-alkoxyethyl ether derivatives as selective COX-2 inhibitors endowed with anti-inflammatory activity” (Eur J Med Chem, 2016).
pIC50: −log10 of the molar value.

Tests used:
[1] = tested on: Mus musculus; assay: Antinociceptive activity in CD1 albino mouse model of acetic acid-induced visceral pain assessed as number of writhes at 10 mg/kg, po pretreated for 60 mins before acetic acid challenge measured after 5 mins (reference value: 32.5 +/- 2.4); assay type: functional
[2] = tested on: Rattus norvegicus; assay: Antihyperalgesic effect in Sprague-Dawley rat model of monosodium iodoacetate-induced osteoarthritis assessed as withdrawal threshold at 3 mg/kg, ip administered 14 days post MIA challenge measured after 60 mins by paw pressure test (reference value: 36.1 +/- 3.5 g); assay type: functional
Summary of the method: (§1)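 Male Sprague–Dawley rats (200–250 g). MIA (2 mg/25 µL) was injected into the left tibiotarsal joint on day 0 under 2% isoflurane; controls received 25 µL saline. On day 14 compound or vehicle was given at time 0. Paw pressure threshold (g) was read with an analgesimeter using a blunt conical probe on the dorsal paw at 30, 60, 90 and 120 min. Mean ± s.e.m., 6 rats.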

[3] = tested on: Rattus norvegicus; assay: Antihyperalgesic effect in Sprague-Dawley rat model of monosodium iodoacetate-induced osteoarthritis assessed as withdrawal threshold at 20 mg/kg, ip administered 14 days post MIA challenge measured after 60 mins by paw pressure test (reference value: 36.1 +/- 3.5 g); assay type: functional; summary of the method: as §1
[4] = tested on: Rattus norvegicus; assay: Antiinflammatory activity in Sprague-Dawley rat model of carrageenan-induced paw edema assessed as paw volume at 10 mg/kg, po administered 2 hrs post carrageenan challenge measured after 90 mins by plethysmometry (reference value: 37.2 +/- 3.4 ml); assay type: functional
[5] = tested on: HaCaT; assay: Cytotoxicity against human HaCaT cells at 1 to 50 uM after 24 hrs by LDH release assay; assay type: cell-based
Summary of the method: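 HaCaT cells were grown in high-glucose DMEM with 10% FBS to 80% confluency. They were exposed 24 h to compound at 1–50 µM (final DMSO ≤0.1%). LDH release was expressed as a percentage of Triton X-100 lysis (100%); mean of three experiments.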

[6] = target: T1, Prostaglandin G/H synthase 1 (Mus musculus, UniProt P22437); assay: Inhibition of COX-1 in mouse J774 cells assessed as reduction in PGE2 level using arachidonic acid as substrate preincubated for 15 mins followed by incubation with arachidonic acid for 30 mins by radio immunoassay; assay type: cell-based
T1 sequence (P22437 whole entry): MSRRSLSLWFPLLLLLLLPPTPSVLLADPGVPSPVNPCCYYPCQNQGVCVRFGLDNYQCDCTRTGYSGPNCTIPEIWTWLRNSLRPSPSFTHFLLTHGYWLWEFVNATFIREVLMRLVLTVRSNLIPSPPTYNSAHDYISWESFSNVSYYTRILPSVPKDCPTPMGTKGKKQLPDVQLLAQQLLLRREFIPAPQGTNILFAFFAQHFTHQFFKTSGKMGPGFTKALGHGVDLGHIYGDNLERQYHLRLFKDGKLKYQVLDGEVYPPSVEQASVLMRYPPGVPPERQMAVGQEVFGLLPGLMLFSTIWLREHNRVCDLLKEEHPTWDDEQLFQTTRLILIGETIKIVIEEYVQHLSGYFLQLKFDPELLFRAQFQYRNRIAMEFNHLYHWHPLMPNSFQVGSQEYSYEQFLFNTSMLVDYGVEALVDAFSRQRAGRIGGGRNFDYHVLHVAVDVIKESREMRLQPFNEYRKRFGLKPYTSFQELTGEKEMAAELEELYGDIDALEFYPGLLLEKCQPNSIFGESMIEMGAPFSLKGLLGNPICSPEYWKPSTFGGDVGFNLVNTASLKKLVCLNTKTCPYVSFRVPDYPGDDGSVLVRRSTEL
Summary of the method: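 Murine J774 macrophages (2.5 × 10^5 cells/mL) were adhered 2 h at 37 °C and given fresh medium. Cells were pretreated with compound at 100 µM for 15 min, then incubated 30 min at 37 °C with 15 µM arachidonic acid. Supernatant PGE2 was measured by RIA as % inhibition versus control; triplicate wells, three experiments, IC50 from a sigmoidal variable-slope fit.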

[7] = tested on: Rattus norvegicus; assay: Antihyperalgesic effect in Sprague-Dawley rat model of monosodium iodoacetate-induced osteoarthritis assessed as withdrawal threshold at 10 mg/kg, ip administered 14 days post MIA challenge measured after 120 mins by paw pressure test (reference value: 39.2 +/- 4 g); assay type: functional; summary of the method: as §1
[8] = tested on: Rattus norvegicus; assay: Antihyperalgesic activity in Sprague-Dawley rat model of carrageenan-induced inflammatory pain assessed as paw pressure threshold at 20 mg/kg, po administered 2 hrs post carrageenan challenge measured after 90 mins by paw pressure test (reference value: 37.2 +/- 3.4 g)
[9] = tested on: Rattus norvegicus; assay: Antiinflammatory activity in Sprague-Dawley rat model of carrageenan-induced […] at 10 mg/kg, po administered 2 hrs post carrageenan challenge measured after 60 mins by […] (reference value: 35.4 +/- 3.6 ml); assay type: functional
[10] = target: T2, Prostaglandin G/H synthase 2 (Mus musculus, UniProt Q05769); assay: Inhibition of COX-2 in mouse J774 cells assessed as reduction in LPS-induced PGE2 level incubated for 24 hrs by radio immunoassay; assay type: cell-based
T2 sequence (Q05769 whole entry): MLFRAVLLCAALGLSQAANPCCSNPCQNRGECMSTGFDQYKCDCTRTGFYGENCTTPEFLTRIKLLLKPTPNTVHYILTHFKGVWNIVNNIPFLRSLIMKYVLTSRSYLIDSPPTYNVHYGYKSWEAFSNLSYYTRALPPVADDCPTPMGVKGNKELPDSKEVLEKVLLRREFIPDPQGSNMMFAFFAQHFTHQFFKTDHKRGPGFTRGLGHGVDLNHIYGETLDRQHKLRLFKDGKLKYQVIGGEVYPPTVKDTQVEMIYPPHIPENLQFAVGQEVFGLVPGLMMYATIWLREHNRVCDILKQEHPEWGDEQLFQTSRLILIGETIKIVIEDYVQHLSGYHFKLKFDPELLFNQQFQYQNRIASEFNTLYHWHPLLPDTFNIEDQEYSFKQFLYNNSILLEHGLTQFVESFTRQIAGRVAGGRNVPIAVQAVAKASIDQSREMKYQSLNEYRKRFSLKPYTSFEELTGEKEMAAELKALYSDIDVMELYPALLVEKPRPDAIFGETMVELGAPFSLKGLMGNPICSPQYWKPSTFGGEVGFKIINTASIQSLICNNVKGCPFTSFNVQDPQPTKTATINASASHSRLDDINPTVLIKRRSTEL
Summary of the method: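 Murine J774 macrophages were stimulated for 24 h with E. coli LPS (10 µg/mL) to induce COX-2, with or without compound (0.001–10 µM). Supernatant PGE2 was measured by RIA as % inhibition of production versus control; triplicate wells, mean of three experiments, IC50 from a sigmoidal variable-slope fit.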

[11] = tested on: Rattus norvegicus; assay: Antihyperalgesic effect in Sprague-Dawley rat model of monosodium iodoacetate-induced osteoarthritis assessed as withdrawal threshold at 10 mg/kg, ip administered 14 days post MIA challenge measured after 60 mins by paw pressure test (reference value: 36.1 +/- 3.5 g); assay type: functional; summary of the method: as §1

For `Cc1c(CCOCCCF)cc(-c2ccc(S(C)(=O)=O)cc2)n1-c1ccc(F)cc1`, the Activity [1] was 17.7, the Activity [2] was 45.4 g and the Activity [3] was 54.5 g. The Activity [4] was 47.2 g, the Activity [5] was “Non-toxic” and the pIC50 [6] was < 4.00. It also gave an Activity [7] of 40.6 g, an Activity [8] of 44.9 g and an Activity [9] of 53.5 g. The pIC50 [10] was 8.15 and the Activity [11] was 51.8 g.
